Reference: ChEMBL document CHEMBL3272093, “Antibacterial halogenoacetyl derivatives of amino acids and simple peptides” (1977)
Converted amounts (≈) assume the structure as drawn. The source made the active and inactive calls. The calls are words filed in the database; no cut-off is given here.

tested on: Salmonella enterica subsp. enterica serovar Typhimurium; assay: Inhibition of Salmonella typhimurium DD-carboxypeptidase using UDP-N-acetylmuramyl-L-alanyl-meso-diaminopimeloyl-D-alanyl-D-alanine as substrate at 10 to 100 ug/ml
Procedure, shortened: (§1)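 Enzymes tested for release of D-alanine, measured with D-amino acid oxidase. Compounds assayed at 10 and 100 μg/mL. Substrates: Ac2-L-Lys-D-Ala-D-Ala for the Streptomyces R61 enzyme; UDP-N-acetylmuramyl-L-alanyl-meso-diaminopimeloyl-D-alanyl-D-alanine for the B. stearothermophilus and S. typhimurium enzymes.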

inhibition	SMILES
inactive	C[C@@H](NC(=O)[C@H](CCCCN1C(=O)c2ccccc2C1=O)NC(=O)CI)C(=O)N[C@H](CCC(=O)OC(C)(C)C)C(=O)OC(C)(C)C
inactive	C[C@@H](NC(=O)[C@H](CCCCNC(=O)CI)NC(=O)OC(C)(C)C)C(=O)N[C@H](C)C(=O)OC(C)(C)C
inactive	O=C(CI)NCCCC(=O)OCc1ccccc1
inactive	C[C@@H](NC(=O)[C@H](CCCCN1C(=O)CCC1=O)NC(=O)CI)C(=O)N[C@H](C)C(=O)OC(C)(C)C
inactive	C[C@@H](NC(=O)[C@@H](C)NC(=O)[C@@H](N)CCCCNC(=O)CI)C(=O)O.O=C(O)C(F)(F)F
inactive	C[C@@H](NC(=O)CBr)C(=O)N[C@H](C)C(=O)OC(C)(C)C
inactive	O=C(CI)NCCCCCC(=O)OCc1ccccc1
inactive	O=C(CI)NCCCCC(=O)OCc1ccccc1
inactive	C[C@@H](NC(=O)CI)C(=O)N[C@H](CCC(=O)O)C(=O)O
inactive	C[C@@H](NC(=O)[C@H](CCCCN)NC(=O)CI)C(=O)N[C@H](C)C(=O)OC(C)(C)C.Cc1ccc(S(=O)(=O)O)cc1

tested on: Staphylococcus aureus; assay: Antibacterial activity against Staphylococcus aureus assessed as inhibition of growth after 18 hrs by broth culture method; assay type: functional
Procedure, shortened: (§2)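 Broth dilution in 0.5 mL Sensitivity Test Broth, inoculated with 0.2 mL of a 10^-4 dilution of an 18-h broth culture. MIC read after 18-h incubation as the lowest concentration preventing growth.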

MIC [µg/mL]	SMILES
62 (≈ 81.9 µM)	C[C@@H](NC(=O)[C@H](CCCCN1C(=O)c2ccccc2C1=O)NC(=O)CI)C(=O)N[C@H](CCC(=O)OC(C)(C)C)C(=O)OC(C)(C)C
125 (≈ 204 µM)	C[C@@H](NC(=O)[C@H](CCCCNC(=O)CI)NC(=O)OC(C)(C)C)C(=O)N[C@H](C)C(=O)OC(C)(C)C
7.5 (≈ 20.8 µM)	O=C(CI)NCCCC(=O)OCc1ccccc1
> 500	C[C@@H](NC(=O)[C@H](CCCCN1C(=O)CCC1=O)NC(=O)CI)C(=O)N[C@H](C)C(=O)OC(C)(C)C
500	C[C@@H](NC(=O)[C@@H](C)NC(=O)[C@@H](N)CCCCNC(=O)CI)C(=O)O.O=C(O)C(F)(F)F
62 (≈ 184 µM)	C[C@@H](NC(=O)CBr)C(=O)N[C@H](C)C(=O)OC(C)(C)C
3.7 (≈ 9.51 µM)	O=C(CI)NCCCCCC(=O)OCc1ccccc1
< 0.4	O=C(CI)NCCCCC(=O)OCc1ccccc1
500 (≈ 1290 µM)	C[C@@H](NC(=O)CI)C(=O)N[C@H](CCC(=O)O)C(=O)O
250	C[C@@H](NC(=O)[C@H](CCCCN)NC(=O)CI)C(=O)N[C@H](C)C(=O)OC(C)(C)C.Cc1ccc(S(=O)(=O)O)cc1

target: T1, D-alanyl-D-alanine carboxypeptidase DacA (Geobacillus stearothermophilus) (UniProt Q05523); assay: Inhibition of Bacillus stearothermophilus DD-carboxypeptidase using UDP-N-acetylmuramyl-L-alanyl-meso-diaminopimeloyl-D-alanyl-D-alanine as substrate at 10 to 100 ug/ml; procedure, shortened: as §1
T1 sequence (whole entry): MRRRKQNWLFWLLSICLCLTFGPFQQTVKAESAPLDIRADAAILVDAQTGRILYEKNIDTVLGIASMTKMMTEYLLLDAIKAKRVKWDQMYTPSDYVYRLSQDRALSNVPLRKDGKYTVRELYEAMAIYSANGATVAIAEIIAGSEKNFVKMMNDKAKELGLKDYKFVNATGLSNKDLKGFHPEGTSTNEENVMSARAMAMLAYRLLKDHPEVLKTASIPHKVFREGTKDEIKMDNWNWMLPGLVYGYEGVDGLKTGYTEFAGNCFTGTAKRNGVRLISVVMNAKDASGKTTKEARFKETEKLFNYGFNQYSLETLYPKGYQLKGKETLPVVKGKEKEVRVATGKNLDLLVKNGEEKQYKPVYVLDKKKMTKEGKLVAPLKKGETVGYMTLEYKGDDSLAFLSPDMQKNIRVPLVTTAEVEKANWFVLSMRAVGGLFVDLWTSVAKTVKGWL

inhibition	SMILES
inactive	C[C@@H](NC(=O)[C@H](CCCCN1C(=O)c2ccccc2C1=O)NC(=O)CI)C(=O)N[C@H](CCC(=O)OC(C)(C)C)C(=O)OC(C)(C)C
inactive	C[C@@H](NC(=O)[C@H](CCCCNC(=O)CI)NC(=O)OC(C)(C)C)C(=O)N[C@H](C)C(=O)OC(C)(C)C
inactive	O=C(CI)NCCCC(=O)OCc1ccccc1
inactive	C[C@@H](NC(=O)[C@H](CCCCN1C(=O)CCC1=O)NC(=O)CI)C(=O)N[C@H](C)C(=O)OC(C)(C)C
inactive	C[C@@H](NC(=O)[C@@H](C)NC(=O)[C@@H](N)CCCCNC(=O)CI)C(=O)O.O=C(O)C(F)(F)F
inactive	C[C@@H](NC(=O)CBr)C(=O)N[C@H](C)C(=O)OC(C)(C)C
inactive	O=C(CI)NCCCCCC(=O)OCc1ccccc1
inactive	O=C(CI)NCCCCC(=O)OCc1ccccc1
inactive	C[C@@H](NC(=O)CI)C(=O)N[C@H](CCC(=O)O)C(=O)O
inactive	C[C@@H](NC(=O)[C@H](CCCCN)NC(=O)CI)C(=O)N[C@H](C)C(=O)OC(C)(C)C.Cc1ccc(S(=O)(=O)O)cc1

target: D-alanyl-D-alanine carboxypeptidase (Streptomyces sp. R61) (UniProt P15555); assay: Inhibition of Streptomyces R61 DD-carboxypeptidase using Ac2-L-Lys-D-Ala-D-Ala as substrate at 10 to 100 ug/ml; procedure, shortened: as §1
Sequence (P15555 whole entry): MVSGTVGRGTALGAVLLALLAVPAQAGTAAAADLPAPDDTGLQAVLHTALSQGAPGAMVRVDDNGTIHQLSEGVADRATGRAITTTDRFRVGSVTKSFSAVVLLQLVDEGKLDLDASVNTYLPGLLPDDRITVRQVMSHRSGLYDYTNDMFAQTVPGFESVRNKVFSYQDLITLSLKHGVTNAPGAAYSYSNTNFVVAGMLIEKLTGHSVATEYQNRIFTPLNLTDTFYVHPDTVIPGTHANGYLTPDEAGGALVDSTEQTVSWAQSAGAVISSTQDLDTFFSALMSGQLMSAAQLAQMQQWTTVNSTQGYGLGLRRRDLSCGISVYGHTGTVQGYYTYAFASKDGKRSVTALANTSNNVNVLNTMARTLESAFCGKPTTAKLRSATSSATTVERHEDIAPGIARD

inhibition	SMILES
inactive	C[C@@H](NC(=O)[C@H](CCCCN1C(=O)c2ccccc2C1=O)NC(=O)CI)C(=O)N[C@H](CCC(=O)OC(C)(C)C)C(=O)OC(C)(C)C
inactive	C[C@@H](NC(=O)[C@H](CCCCNC(=O)CI)NC(=O)OC(C)(C)C)C(=O)N[C@H](C)C(=O)OC(C)(C)C
inactive	O=C(CI)NCCCC(=O)OCc1ccccc1
inactive	C[C@@H](NC(=O)[C@H](CCCCN1C(=O)CCC1=O)NC(=O)CI)C(=O)N[C@H](C)C(=O)OC(C)(C)C
inactive	C[C@@H](NC(=O)[C@@H](C)NC(=O)[C@@H](N)CCCCNC(=O)CI)C(=O)O.O=C(O)C(F)(F)F
inactive	C[C@@H](NC(=O)CBr)C(=O)N[C@H](C)C(=O)OC(C)(C)C
inactive	O=C(CI)NCCCCCC(=O)OCc1ccccc1
inactive	O=C(CI)NCCCCC(=O)OCc1ccccc1
inactive	C[C@@H](NC(=O)CI)C(=O)N[C@H](CCC(=O)O)C(=O)O
inactive	C[C@@H](NC(=O)[C@H](CCCCN)NC(=O)CI)C(=O)N[C@H](C)C(=O)OC(C)(C)C.Cc1ccc(S(=O)(=O)O)cc1

tested on: Escherichia coli; assay: Antibacterial activity against Escherichia coli assessed as inhibition of growth after 18 hrs by broth culture method; assay type: functional; procedure, shortened: as §2

MIC [µg/mL]	SMILES
> 500	C[C@@H](NC(=O)[C@H](CCCCN1C(=O)c2ccccc2C1=O)NC(=O)CI)C(=O)N[C@H](CCC(=O)OC(C)(C)C)C(=O)OC(C)(C)C
> 500	C[C@@H](NC(=O)[C@H](CCCCNC(=O)CI)NC(=O)OC(C)(C)C)C(=O)N[C@H](C)C(=O)OC(C)(C)C
250 (≈ 692 µM)	O=C(CI)NCCCC(=O)OCc1ccccc1
> 500	C[C@@H](NC(=O)[C@H](CCCCN1C(=O)CCC1=O)NC(=O)CI)C(=O)N[C@H](C)C(=O)OC(C)(C)C
> 500	C[C@@H](NC(=O)[C@@H](C)NC(=O)[C@@H](N)CCCCNC(=O)CI)C(=O)O.O=C(O)C(F)(F)F
> 500	C[C@@H](NC(=O)CBr)C(=O)N[C@H](C)C(=O)OC(C)(C)C
62 (≈ 159 µM)	O=C(CI)NCCCCCC(=O)OCc1ccccc1
62 (≈ 165 µM)	O=C(CI)NCCCCC(=O)OCc1ccccc1
> 500	C[C@@H](NC(=O)CI)C(=O)N[C@H](CCC(=O)O)C(=O)O
> 500	C[C@@H](NC(=O)[C@H](CCCCN)NC(=O)CI)C(=O)N[C@H](C)C(=O)OC(C)(C)C.Cc1ccc(S(=O)(=O)O)cc1
